This is an account of results in PubChem BioAssay AID492983 (Johns Hopkins Ion Channel Center, 2010).

The experiment concerns the target Short transient receptor potential channel 4 (Mus musculus) (UniProt Q9QUQ5). Nature of the experiment: inhibitors of receptor-activated mouse TRPC4 currents – cell-based, manual patch clamp, HEK TRPC4beta/mu-opioid, orthogonal assay, SAR follow-up (AID 492983). The conditions noted are these: whole-cell patch clamp currents, at 1 µM, stronger effect = higher value. In a few lines: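 System – HEK293 cells expressing TRPC4beta and mu-opioid receptor · Dosing – single test compound dose of 1 µM · Timing – over 2 min compound pretreatment, room temperature (22 °C) · Buffer or medium – ~400 nM free Ca2+ internal, pH 7.4 external · Detection – whole-cell patch clamp, 0 mV holding potential, -100 to +100 mV ramps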
A general note: In patch-clamp work, channel activity is measured electrically.

Broadly, the inhibition is how much of the control response was suppressed.

Chain of Short transient receptor potential channel 4 (Mus musculus) (Q9QUQ5 whole entry, looked up): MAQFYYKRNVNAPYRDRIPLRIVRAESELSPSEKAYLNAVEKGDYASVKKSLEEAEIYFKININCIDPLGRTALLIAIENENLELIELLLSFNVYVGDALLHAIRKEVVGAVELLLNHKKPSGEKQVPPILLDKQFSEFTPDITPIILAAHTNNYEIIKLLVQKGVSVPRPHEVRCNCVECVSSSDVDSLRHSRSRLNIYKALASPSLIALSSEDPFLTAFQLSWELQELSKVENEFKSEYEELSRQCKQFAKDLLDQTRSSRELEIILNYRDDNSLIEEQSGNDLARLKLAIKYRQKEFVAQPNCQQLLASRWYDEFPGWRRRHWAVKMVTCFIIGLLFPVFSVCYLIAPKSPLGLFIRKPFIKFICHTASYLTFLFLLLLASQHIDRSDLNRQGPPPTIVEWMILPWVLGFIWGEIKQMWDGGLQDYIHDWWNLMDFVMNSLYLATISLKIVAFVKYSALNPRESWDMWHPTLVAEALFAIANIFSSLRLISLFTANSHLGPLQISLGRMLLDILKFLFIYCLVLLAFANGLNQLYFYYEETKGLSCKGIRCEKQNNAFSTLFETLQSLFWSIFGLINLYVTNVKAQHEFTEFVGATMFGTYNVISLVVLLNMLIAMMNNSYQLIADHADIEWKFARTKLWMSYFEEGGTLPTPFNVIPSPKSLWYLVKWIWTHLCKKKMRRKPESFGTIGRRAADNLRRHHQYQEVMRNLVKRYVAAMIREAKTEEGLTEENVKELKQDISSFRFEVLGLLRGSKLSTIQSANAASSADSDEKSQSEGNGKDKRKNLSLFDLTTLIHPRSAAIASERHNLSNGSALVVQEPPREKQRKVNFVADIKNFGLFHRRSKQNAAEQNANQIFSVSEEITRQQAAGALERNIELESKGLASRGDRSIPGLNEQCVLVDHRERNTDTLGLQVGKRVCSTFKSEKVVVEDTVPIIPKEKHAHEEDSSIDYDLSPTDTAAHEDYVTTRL

As for `Cc1cc(N2CCCCC2)nc2ccccc12`, the inhibition at -100 mV is 69.5%. The inhibition at +100 mV (measured here: outward current at +100 mV) was 29.2%.
